Compound activity from PubChem.
Sampled rows, rich in hits. Any-hit rate of the full collection: about 3.5%.
MEKK2 WT-MEK5 – raises or lowers MEK5 binding to wildtype human MEKK2 PB1 domain; hit rate 1.1% among 290,000; AID 1531; Q9Y2U5; binding response (% of control), % at 10 µM; bead flow cytometry, Alexa488-MEK5 binding to MEKK2 WT; actives lie on both sides; in the data active = binding response below about 67% or above about 130%
WT yeast gro inh – growth inhibition of WT yeast, mitochondrial fusion screen; hit rate 2.1% among 190,000; mitochondrial fusion phenotypic screen, WT strain; inhibition, % at 10 µM; in the data active = inhibition above about 58%; tested in S. cerevisiae
MEKK2mut PB1 HTS – signal of MEK5 binding to mutant human MEKK2 PB1 domain. bead flow cytometry, Alexa488-MEK5 binding to MEKK2 mutant. percent response, % at 10 µM. hit rate 0.35% among 290,000; in the data active = percent response above about 24%, passing the limit was not always enough
ABCB1 block – inhibitors of human ABCB1 transporter, ABCG2 counter-screen; inhibition, % at 6.6 µM; P08183; hit rate 0.067% among 190,000; CCRF-Adr cells, JC-1 efflux, flow cytometry; in the data active = inhibition above about 40%;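 note: higher value means more JC-1 retained so stronger ABCB1 efflux block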
Target sequence (P08183 whole entry, looked up): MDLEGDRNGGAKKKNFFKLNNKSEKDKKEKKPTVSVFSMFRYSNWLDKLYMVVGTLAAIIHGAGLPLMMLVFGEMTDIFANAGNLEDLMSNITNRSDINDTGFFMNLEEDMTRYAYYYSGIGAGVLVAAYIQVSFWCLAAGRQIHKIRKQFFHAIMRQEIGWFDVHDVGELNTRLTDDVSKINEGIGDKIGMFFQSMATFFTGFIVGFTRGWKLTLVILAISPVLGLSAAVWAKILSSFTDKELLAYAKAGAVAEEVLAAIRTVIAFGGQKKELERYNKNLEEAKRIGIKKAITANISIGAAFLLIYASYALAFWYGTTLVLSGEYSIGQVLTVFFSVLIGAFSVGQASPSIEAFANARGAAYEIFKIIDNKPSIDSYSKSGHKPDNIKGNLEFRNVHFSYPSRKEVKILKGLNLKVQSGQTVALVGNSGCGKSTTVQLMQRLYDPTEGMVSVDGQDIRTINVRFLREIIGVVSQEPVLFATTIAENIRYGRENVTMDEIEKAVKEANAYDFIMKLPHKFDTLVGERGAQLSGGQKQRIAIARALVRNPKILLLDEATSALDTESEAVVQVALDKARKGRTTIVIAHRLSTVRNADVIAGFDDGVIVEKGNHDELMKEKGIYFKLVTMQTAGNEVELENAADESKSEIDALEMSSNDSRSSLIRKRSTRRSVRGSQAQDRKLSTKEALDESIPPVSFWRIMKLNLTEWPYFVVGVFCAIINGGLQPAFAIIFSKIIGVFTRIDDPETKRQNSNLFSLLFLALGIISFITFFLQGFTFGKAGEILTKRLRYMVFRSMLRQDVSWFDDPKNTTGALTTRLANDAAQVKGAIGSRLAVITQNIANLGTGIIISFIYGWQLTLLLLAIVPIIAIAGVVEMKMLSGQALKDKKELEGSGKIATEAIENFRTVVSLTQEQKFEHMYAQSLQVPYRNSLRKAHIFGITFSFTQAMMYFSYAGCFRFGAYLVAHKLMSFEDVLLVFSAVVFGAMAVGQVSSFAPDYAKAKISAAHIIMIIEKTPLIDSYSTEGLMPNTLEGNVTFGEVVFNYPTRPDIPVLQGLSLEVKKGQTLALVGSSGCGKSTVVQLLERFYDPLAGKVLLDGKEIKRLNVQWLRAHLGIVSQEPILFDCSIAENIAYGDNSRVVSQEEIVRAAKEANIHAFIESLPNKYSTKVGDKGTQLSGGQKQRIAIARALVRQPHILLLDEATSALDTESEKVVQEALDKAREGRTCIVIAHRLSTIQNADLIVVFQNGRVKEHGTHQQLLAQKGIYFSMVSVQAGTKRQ
MEKK3 PB1 HTS – MEKK3-MEK5 PB1 interaction, increase or decrease | bead-based flow cytometry, Alexa488-MEK5 binding to MEKK3; actives lie on both sides; 0 = blocked by unlabeled MEK5, 100 = vehicle | AID 1529 | binding response (% of control), % at 10 µM | Q99759 | hit rate 1.4% among 290,000;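 active = binding response more than 3 SD above or below the average of its plate-row segment, actives on both sides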;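 note: Alexa488 bead fluorescence after subtracting the streptavidin-only scavenger bead signal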
ABCG2 block – human ABCG2 inhibition, ABCB1 as counter-screen; Q9UNQ0; hit rate 0.1% among 190,000; AID 1325; inhibition, % at 6.6 µM; IgMXP3 cells, JC-1 efflux, flow cytometry;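 active = inhibition above 80%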
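Measure – % inhibition of efflux relative to nicardipine and DMSO · Test system – ABCG2 IgMXP3 and barcoded ABCB1 CCRF-Adr cell mix · Control set – nicardipine as high control, DMSO as low control · Compound – one concentration, 6.6 µM final · Signal – flow cytometry of retained JC-1 fluorescence · Timing – 10 min exposure at 25 °C with rotation, no wash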
A number is an active result; - = inactive; . = not tested or not shown; [ ] = another dose, or the depositor's remark.

SMILES	MEKK2 WT-MEK5	WT yeast gro inh	MEKK2mut PB1 HTS	ABCB1 block	MEKK3 PB1 HTS	ABCG2 block
c1csc(C(c2nnnn2C2CCCC2)N2CCCC3(CCCCC3)C2)c1 (configuration not stated)	-	70	-	-	-	-
CCN1C/C(=C/c2cccc([N+](=O)[O-])c2)C(=O)/C(=C/c2cccc([N+](=O)[O-])c2)C1	-	88	-	-	-	-
CCOc1cc(CNc2nn[nH]n2)ccc1OCC(=O)NC(C)(C)C	-	-	-	-	-	-
Cc1cccc(NC(=O)c2ccc3c(Cl)c4c(nc3c2)CCCC4)n1	-	-	-	-	-	-
CCOC(=O)c1c(C)[nH]c(N=Nc2ccccc2)c1C	-	75	-	-	-	-
COc1cccc(-c2nc(CS(=O)(=O)CC(=O)N3CCOCC3)c(C)o2)c1	-	.	-	.	-	.
ONC(=Nc1ccccc1)C(=Nc1ccccc1)NO	-	-	-	-	-	-
Cn1cccc1/C=C1\CCc2ccccc2C1=O	-	60	-	-	-	-
FC(F)(F)c1cccc(NC(=S)NCC2COc3ccccc3O2)c1 (configuration not stated)	-	89	-	-	-	-
O=C(NCCc1ccc(F)cc1)Nc1ccccc1Cl	-	.	-	.	-	.
CN1CCN(C(=O)c2cnn3c(C(F)(F)F)cc(-c4ccc5c(c4)OCO5)nc23)CC1	-	98	-	-	-	-
CC(NC(=S)NCc1ccc(F)cc1)C12CC3CC(CC(C3)C1)C2 (configuration not stated)	-	77	-	-	-	-
COc1c(OC(C)=O)ccc(/C=N\NC(=O)c2ccc(Br)cc2)c1[N+](=O)[O-]	-	-	-	-	-	-
O=C(NC(=S)NCCC1=CCCCC1)c1ccc(Br)o1	-	76	-	-	-	-
COc1cc2c(cc1OC)-c1cc3ccc4c(c3c[n+]1CC2)OCO4	-	60	-	-	-	-
CSc1ccc(Cl)c(C(=O)NCCOc2cc(C)ccc2C(C)C)c1	-	62	-	-	-	-
COc1ccc(CNC(=O)[C@H](C)[C@@H]2C[C@@]2(C)[C@@H](NC(=O)OCc2ccccc2)c2ccccc2)cc1OC	-	68.8	-	-	-	-
CN1C(=O)/C(=C/c2cc(N=Nc3ccccc3)ccc2O)SC1=S	-	96.1	-	-	-	-
CC(C)c1ccc(Nc2nc(NCc3ccco3)nc(N3CCOCC3)n2)cc1	-	58	-	-	-	-
Cc1ccc(/C=C/C(=O)N2CCC(Cc3ccccc3)CC2)cc1	-	67.3	-	-	-	-
CC(/C=N/n1c(C2CCCCC2)n[nH]c1=S)=C\c1ccccc1	-	89	-	-	-	-
O=C1c2ccccc2C(Nc2ccc(Cl)cn2)N1c1cccnc1 (configuration not stated)	-	-	-	-	-	-
COc1ccc(C2CC(c3ccccc3)=NN2c2ccc(S(N)(=O)=O)cc2)cc1OC (configuration not stated)	-	-	-	-	-	-
COCc1cc(CN2CCCC(C(=O)Nc3cccc(-n4cnnn4)c3)C2)ccc1OC (configuration not stated)	-	.	-	.	-	.
CC1CC(C)CN(CCCNC(=O)c2cc3c(s2)-c2ccccc2OC3)C1 (configuration not stated)	142.0	.	25.0	.	-	.
SMILES	MEKK2 WT-MEK5	WT yeast gro inh	MEKK2mut PB1 HTS	ABCB1 block	MEKK3 PB1 HTS	ABCG2 block
Cc1cc(C)nc(Nc2ncc(O)n2-c2ccccc2)n1	-	64	-	-	-	-
Cc1ccc(-c2[nH]c3ccccc3c2SCCN)cc1	-	.	-	.	-	.
COc1cccc(CNC(=O)CNC(=S)N(Cc2ccccc2)Cc2ccccc2F)c1	-	72	-	-	-	-
O=C(NCCN1CCCCC1)c1ccc(F)cc1Cl	-	.	-	.	-	.
CCn1c(C(=O)N2CCc3ccccc3C2)cc2oc3ccccc3c21	-	78	-	-	-	-
Cc1cccc(N(C)S(=O)(=O)c2c(C)[nH]c(C)c2C(=O)N2CCCC2)c1	-	.	-	.	-	.
Cc1ccc(C(C(=O)NCc2ccc(F)cc2)N(Cc2ccco2)C(=O)c2snc(C(N)=O)c2N)o1 (configuration not stated)	-	.	-	.	-	.
C(=N\n1cnc2ccccc21)/c1cccnc1	-	-	-	-	-	-
Cc1ccc(-n2cccc2/C=C2\C(=N)N3N=C(C(C)C)SC3=NC2=O)cc1	-	81.0	-	-	-	-
Cc1cc(Cc2ccc([N+](=O)[O-])cc2)c(C)cn1	-	.	-	.	-	.
O=C(Nc1ccc(F)cc1)c1oc2ccccc2c1NC(=O)C1CC1	-	.	-	.	-	.
COc1cccc2sc(N(CCCN(C)C)C(=O)c3ccc(S(=O)(=O)N4CCc5ccccc5C4)cc3)nc12	192.0	.	38.0	.	-	.
CC(=O)Nc1ccc(C(=O)N(C)C(C(=O)Nc2ccccc2)c2ccccn2)cc1 (configuration not stated)	-	-	-	-	-	-
COc1ccc(N2CCN(S(=O)(=O)CC34CCC(CC3=O)C4(C)C)CC2)cc1 (configuration not stated)	-	.	-	.	-	.
C=CCn1c(SCc2csc(C)n2)nc2sc3c(c2c1=O)CCCC3	.	70	.	-	.	-
COc1ccc(-n2nc3c(c2NC(=O)COc2ccccc2F)CS(=O)(=O)C3)cc1	-	.	-	.	-	.
O=[N+]([O-])c1ccc(S(=O)(=O)N2CCN=C2SCc2ccc(F)cc2)cc1	-	.	-	.	-	.
O=C(/C=C/c1ccc(F)cc1)Nc1nc2ccccc2[nH]1	-	-	-	-	208	-
O=[N+]([O-])c1cccnc1NCCc1c[nH]c2ccccc12	-	.	-	.	-	.
CC1=NN(C(N)=S)C(=O)C1N=Nc1c(C)cc(C)cc1C (configuration not stated)	-	61	-	-	-	-
Nc1c(C(=O)NC2CCCC2)sc2nc(-c3cccs3)ccc12	-	62.3	-	-	-	-
CC(=O)c1ccc(OC(=O)CCN2c3ccccc3Sc3ccccc32)cc1	-	61.1	-	-	-	-
Cc1ccc2cc(CN(C(=O)c3ccco3)c3ccccc3)c(=O)[nH]c2c1	-	-	-	-	-	-
Brc1ccc(C2=CC(c3cccs3)n3ncnc3N2)cc1 (configuration not stated)	-	67.8	-	-	-	-
O=C(N/N=C/c1ccc(OC(=O)c2ccc(Br)cc2)cc1)c1ccncc1	61.0[inhibitor]	.	-	.	66.0[inhibitor]	.
COc1ccc(C(NC=O)c2cc(OC)c(OC)cc2Br)cc1OC (configuration not stated)	-	-	-	-	-	-
Cc1nnc(NC(=O)CN2CCN(Cc3ccc(F)cc3Cl)CC2)s1	-	.	-	.	-	.
